Columns and labels:
[1] = molecular target: Monoamine transporters; serotonin & dopamine (Rattus norvegicus) (UniProt P31652+P23977); test: Selectivity for Dopamine and Serotonin transporters; format: protein assay
[2] = molecular target: Monoamine transporters; Norepininephrine & dopamine (Rattus norvegicus) (UniProt P23977+Q9WTR4); test: Selectivity for Dopamine and Norepinephrine transporters; format: protein assay
[3] = molecular target: Sodium-dependent dopamine transporter (Rattus norvegicus, UniProt P23977); test: In vitro binding affinity towards dopamine transporter in rat striatal membranes by […] displacement.; format: cell membranes, Striatum, Membrane
Outline: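 Crude membranes of rat corpus striatum in Tris-citrate buffer (pH 7.4) with Na+ and Mg2+ (4 mM). Six concentrations, duplicate; computer-fit IC50 converted to Ki via Cheng–Prusoff relation using radioligand K_d.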

[4] = molecular target: Norepinephrine transporter (Rattus norvegicus, UniProt Q9WTR4); test: In vitro binding affinity towards Norepinephrine transporter rat cerebral cortical homogenates by [3H]nisoxetine displacement.
Outline: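 Crude membrane fraction of rat frontoparietal cerebral cortex in 50 mM Tris-HCl (pH 7.4) with Na+, K+ (5 mM). Typically six concentrations in duplicate; curves computer-fit for IC50, converted to Ki = IC50/(1 + [L]/K_d).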

[5] = molecular target: Sodium-dependent serotonin transporter (Rattus norvegicus, UniProt P31652); test: In vitro binding affinity towards serotonin transporter in rat cerebral cortical homogenates by [3H]paroxetine displacement.
Sequence of Sodium-dependent serotonin transporter (P31652 whole entry): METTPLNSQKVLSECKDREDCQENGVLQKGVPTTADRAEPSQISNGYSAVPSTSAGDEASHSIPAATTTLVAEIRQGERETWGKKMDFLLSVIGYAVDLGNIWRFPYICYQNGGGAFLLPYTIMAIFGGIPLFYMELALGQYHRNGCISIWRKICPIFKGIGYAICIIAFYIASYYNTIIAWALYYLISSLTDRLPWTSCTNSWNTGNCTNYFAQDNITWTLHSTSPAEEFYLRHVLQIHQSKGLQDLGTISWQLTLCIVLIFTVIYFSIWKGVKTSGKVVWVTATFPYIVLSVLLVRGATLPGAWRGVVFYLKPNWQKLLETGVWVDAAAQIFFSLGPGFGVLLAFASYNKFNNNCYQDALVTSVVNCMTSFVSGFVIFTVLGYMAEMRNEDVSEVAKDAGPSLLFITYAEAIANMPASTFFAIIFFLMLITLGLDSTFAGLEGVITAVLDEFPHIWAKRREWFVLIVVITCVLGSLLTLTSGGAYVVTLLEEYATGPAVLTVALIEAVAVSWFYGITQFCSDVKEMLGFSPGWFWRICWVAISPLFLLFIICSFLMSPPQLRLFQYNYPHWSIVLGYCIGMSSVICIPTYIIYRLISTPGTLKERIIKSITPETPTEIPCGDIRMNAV

Sequence of Norepinephrine transporter (Q9WTR4 whole entry): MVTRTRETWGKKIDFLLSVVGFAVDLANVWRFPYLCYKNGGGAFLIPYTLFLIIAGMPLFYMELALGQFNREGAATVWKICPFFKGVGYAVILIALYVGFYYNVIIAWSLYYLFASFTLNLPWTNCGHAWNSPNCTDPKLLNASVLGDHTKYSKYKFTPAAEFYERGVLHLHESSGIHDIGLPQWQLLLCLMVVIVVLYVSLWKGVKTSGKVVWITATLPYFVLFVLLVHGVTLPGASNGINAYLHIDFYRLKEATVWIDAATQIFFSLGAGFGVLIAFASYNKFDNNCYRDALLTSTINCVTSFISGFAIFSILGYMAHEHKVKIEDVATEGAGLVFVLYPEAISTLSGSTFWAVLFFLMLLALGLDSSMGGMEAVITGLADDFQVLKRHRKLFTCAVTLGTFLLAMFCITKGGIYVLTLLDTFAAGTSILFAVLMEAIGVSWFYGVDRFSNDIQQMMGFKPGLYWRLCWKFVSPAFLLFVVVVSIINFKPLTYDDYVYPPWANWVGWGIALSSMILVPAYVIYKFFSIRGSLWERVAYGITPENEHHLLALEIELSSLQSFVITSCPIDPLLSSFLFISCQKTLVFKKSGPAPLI
Sequence of Sodium-dependent dopamine transporter (P23977 whole entry): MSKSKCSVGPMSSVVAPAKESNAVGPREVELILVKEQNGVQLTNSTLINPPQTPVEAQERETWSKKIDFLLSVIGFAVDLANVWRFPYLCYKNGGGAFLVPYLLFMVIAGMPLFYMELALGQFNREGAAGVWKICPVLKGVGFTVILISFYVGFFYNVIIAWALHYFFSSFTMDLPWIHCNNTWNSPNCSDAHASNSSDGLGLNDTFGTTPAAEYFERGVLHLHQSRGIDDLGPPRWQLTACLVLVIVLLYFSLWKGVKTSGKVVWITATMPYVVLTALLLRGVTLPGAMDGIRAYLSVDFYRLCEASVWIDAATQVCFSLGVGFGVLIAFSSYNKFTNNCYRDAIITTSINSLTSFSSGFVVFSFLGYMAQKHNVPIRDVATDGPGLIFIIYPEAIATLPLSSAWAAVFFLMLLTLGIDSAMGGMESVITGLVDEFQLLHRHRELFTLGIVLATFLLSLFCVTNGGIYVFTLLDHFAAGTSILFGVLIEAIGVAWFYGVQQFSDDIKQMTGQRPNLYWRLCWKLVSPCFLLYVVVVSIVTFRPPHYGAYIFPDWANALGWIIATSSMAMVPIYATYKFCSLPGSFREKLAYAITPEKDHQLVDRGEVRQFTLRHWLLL
Sequence of Monoamine transporters; serotonin & dopamine (Rattus norvegicus) (P23977 whole entry, looked up): as the sequence (P23977 whole entry) above
Sequence of Monoamine transporters; serotonin & dopamine (Rattus norvegicus) (P31652 whole entry, looked up): as the sequence (P31652 whole entry) above

## COC(=O)C1C(c2ccc(I)cc2)CC2CCC1N2CCF (stereo unspecified)
[1]
  Selectivity: 0.035
[2]
  Selectivity: 23.2
[3]
  Ki: 4 nM
[4]
  Ki: 93 nM
[5]
  Ki: 0.14 nM

## COC(=O)C1C(c2ccc(I)cc2)CC2CCC1N2CCCOS(C)(=O)=O (stereo unspecified)
[1]
  Selectivity: 0.477
[2]
  Selectivity: 138
[3]
  Ki: 36.3 nM
[4]
  Ki: 5000 nM
[5]
  Ki: 17.3 nM

## COC(=O)[C@@H]1C2CCC(C[C@@H]1c1ccc(I)cc1)N2CC(=O)N(C)C (stereo partly specified)
[1]
  Selectivity: 0.524
[2]
  Selectivity: 42.8
[3]
  Ki: 12.2 nM
[4]
  Ki: 522 nM
[5]
  Ki: 6.4 nM

## COC(=O)C1C(c2ccc(I)cc2)CC2CCC1N2CCCBr (stereo unspecified)
[1]
  Selectivity: 0.137
[2]
  Selectivity: 64.1
[3]
  Ki: 2.56 nM
[4]
  Ki: 164 nM
[5]
  Ki: 0.35 nM

## COC(=O)C1C(c2ccc(I)cc2)CC2CCC1N2CC(OC)OC (stereo unspecified)
[1]
  Selectivity: 0.249
[2]
  Selectivity: 16.2
[3]
  Ki: 6.8 nM
[4]
  Ki: 110 nM
[5]
  Ki: 1.69 nM

## COC(=O)[C@H]1[C@@H](c2ccc(F)cc2)C[C@H]2CC[C@H]1N2C
[4]
  Ki: 635 nM
[5]
  Ki: 181 nM

## COC(=O)C1C(c2ccc(I)cc2)CC2CCC1N2CCCCl (stereo unspecified)
[1]
  Selectivity: 0.1
[2]
  Selectivity: 31
[3]
  Ki: 3.1 nM
[4]
  Ki: 96 nM
[5]
  Ki: 0.32 nM

## COC(=O)C1C(c2ccc(I)cc2)CC2CCC1N2C(=O)C(C)C (stereo unspecified)
[1]
  Selectivity: 0.049
[2]
  Selectivity: > 4.8
[3]
  Ki: 2100 nM
[4]
  Ki: > 10000 nM
[5]
  Ki: 102 nM

## COC(=O)C1C(c2ccc(I)cc2)CC2CCC1N2CC(F)F (stereo unspecified)
[1]
  Selectivity: 0.636
[2]
  Selectivity: > 330
[3]
  Ki: 15.1 nM
[4]
  Ki: > 5000 nM
[5]
  Ki: 9.6 nM

## COC(=O)C1C(c2ccc(I)cc2)CC2CCC1N2CC1CC1 (stereo unspecified)
[1]
  Selectivity: 0.302
[2]
  Selectivity: 45.6
[3]
  Ki: 4.3 nM
[4]
  Ki: 198 nM
[5]
  Ki: 1.3 nM

## COC(=O)C1C(c2ccc(I)cc2)CC2CCC1N2CCCI (stereo unspecified)
[1]
  Selectivity: 0.227
[2]
  Selectivity: 129
[3]
  Ki: 38.9 nM
[4]
  Ki: 5000 nM
[5]
  Ki: 8.84 nM

## CC(C)OC(=O)C1C(c2ccc(I)cc2)CC2CCC1N2CCF (stereo unspecified)
[1]
  Selectivity: 4.9
[2]
  Selectivity: > 2300
[3]
  Ki: 4.4 nM
[4]
  Ki: > 10000 nM
[5]
  Ki: 21.7 nM

## COC(=O)[C@@H]1C2CCC(C[C@@H]1c1ccc(I)cc1)N2CCCN1C(=O)c2ccccc2C1=O (stereo partly specified)
[1]
  Selectivity: 0.065
[2]
  Selectivity: 8.1
[3]
  Ki: 9.1 nM
[4]
  Ki: 73.7 nM
[5]
  Ki: 0.59 nM

## COC(=O)C1C(c2ccc(I)cc2)CC2CCC1N2CCCO (stereo unspecified)
[1]
  Selectivity: 0.463
[2]
  Selectivity: 40.3
[3]
  Ki: 5.39 nM
[4]
  Ki: 217 nM
[5]
  Ki: 2.5 nM

## CC(C)OC(=O)C1C(c2ccc(I)cc2)CC2CCC1N2CCCF (stereo unspecified)
[1]
  Selectivity: 40.6
[2]
  Selectivity: 8300
[3]
  Ki: 1.2 nM
[4]
  Ki: 10000 nM
[5]
  Ki: 48.7 nM

## COC(=O)CN1C2CCC1C(C(=O)OC)C(c1ccc(I)cc1)C2 (stereo unspecified)
[1]
  Selectivity: 0.068
[2]
  Selectivity: 2.5
[3]
  Ki: 11.9 nM
[4]
  Ki: 29.1 nM
[5]
  Ki: 0.81 nM

## COC(=O)C1C(c2ccc(I)cc2)CC2CCC1N2CCCF (stereo unspecified)
[1]
  Selectivity: 0.032
[2]
  Selectivity: 18
[3]
  Ki: 3.5 nM
[4]
  Ki: 63 nM
[5]
  Ki: 0.11 nM

## COC(=O)C1C(c2ccc(I)cc2)CC2CCC1N2C (stereo unspecified)
[1]
  Selectivity: 0.32
[2]
  Selectivity: 2
[3]
  Ki: 1.4 nM
[4]
  Ki: 2.8 nM

Source: ChEMBL document CHEMBL1129668 (J Med Chem, 1996)
